Data published in ChEMBL document CHEMBL4007505 (J Med Chem, 2017).
The source made the active and inactive calls. The calls are words filed in the database; no cut-off is given here.

Experiments:
[1] = target: T1, Sodium-dependent dopamine transporter (Homo sapiens, UniProt Q01959); test: Enhancing of [3H]WIN35,428 binding to recombinant human DAT expressed in HEK293 cell membranes pre-incubated for 10 mins before radioligand addition and measured 90 mins after radioligand addition by micro beta scintillation counting analysis relative to control
T1 sequence (Q01959 whole entry): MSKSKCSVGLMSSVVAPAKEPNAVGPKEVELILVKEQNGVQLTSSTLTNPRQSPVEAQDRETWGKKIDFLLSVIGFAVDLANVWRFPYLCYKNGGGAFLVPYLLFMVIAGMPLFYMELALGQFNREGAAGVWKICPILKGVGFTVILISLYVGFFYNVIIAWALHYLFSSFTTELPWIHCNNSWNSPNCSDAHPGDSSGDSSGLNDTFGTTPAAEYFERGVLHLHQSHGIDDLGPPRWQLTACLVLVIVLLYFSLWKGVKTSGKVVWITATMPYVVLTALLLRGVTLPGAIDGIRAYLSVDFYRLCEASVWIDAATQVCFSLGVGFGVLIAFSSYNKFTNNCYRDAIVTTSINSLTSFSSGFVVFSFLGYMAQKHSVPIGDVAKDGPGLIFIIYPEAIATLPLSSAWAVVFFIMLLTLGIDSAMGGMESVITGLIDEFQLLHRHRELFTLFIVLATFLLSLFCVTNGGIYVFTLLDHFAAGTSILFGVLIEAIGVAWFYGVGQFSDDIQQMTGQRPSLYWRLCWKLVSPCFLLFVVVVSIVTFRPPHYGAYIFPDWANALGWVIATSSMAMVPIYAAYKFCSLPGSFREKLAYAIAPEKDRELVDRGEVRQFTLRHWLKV

[2] = target: T2, 5-hydroxytryptamine receptor 2C (Homo sapiens, UniProt P28335); test: Displacement of [3H]Mesulergine from human 5-HT2C receptor
T2 sequence (P28335 whole entry): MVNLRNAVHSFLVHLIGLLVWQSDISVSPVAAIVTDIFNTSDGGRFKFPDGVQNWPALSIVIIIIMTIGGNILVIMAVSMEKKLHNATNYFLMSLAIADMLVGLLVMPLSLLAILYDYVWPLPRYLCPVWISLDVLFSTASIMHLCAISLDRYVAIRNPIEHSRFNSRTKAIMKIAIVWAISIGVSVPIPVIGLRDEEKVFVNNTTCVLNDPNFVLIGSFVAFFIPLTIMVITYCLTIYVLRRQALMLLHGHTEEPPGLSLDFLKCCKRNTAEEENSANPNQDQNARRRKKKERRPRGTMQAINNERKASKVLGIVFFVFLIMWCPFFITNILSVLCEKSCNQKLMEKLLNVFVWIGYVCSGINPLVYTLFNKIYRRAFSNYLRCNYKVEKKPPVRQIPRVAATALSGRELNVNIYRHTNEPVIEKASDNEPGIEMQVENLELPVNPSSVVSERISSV

Adenosine receptor A3 [3] = target: T3, Adenosine receptor A3 (Homo sapiens, UniProt P0DMS8); test: Displacement of [125I]N6-(4-amino-3-iodobenzyl)adenosine-5'-N-methyluronamide from human A3AR expressed in HEK293T cells pre-incubated for 10 mins before radioligand addition and measured 90 mins after radioligand addition by micro beta scintillation counting analysis relative to control; type: cell-based, HEK-293T
T3 sequence (P0DMS8 whole entry): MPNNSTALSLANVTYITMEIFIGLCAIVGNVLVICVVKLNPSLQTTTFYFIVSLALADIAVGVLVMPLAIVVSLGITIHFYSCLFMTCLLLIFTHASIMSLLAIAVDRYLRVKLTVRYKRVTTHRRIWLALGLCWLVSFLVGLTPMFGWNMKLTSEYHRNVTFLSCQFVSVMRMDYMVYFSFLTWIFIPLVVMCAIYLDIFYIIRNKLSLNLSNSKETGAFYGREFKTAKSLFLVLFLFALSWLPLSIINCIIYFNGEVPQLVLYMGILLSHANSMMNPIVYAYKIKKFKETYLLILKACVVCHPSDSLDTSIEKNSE

[4] = target: T4, Adenosine receptor A3 (Mus musculus) (UniProt Q61618); test: Displacement of [125I]N6-(4-amino-3-iodobenzyl)adenosine-5'-N-methyluronamide from mouse A3AR expressed in HEK293T cells at 10 uM pre-incubated for 10 mins before radioligand addition and measured 90 mins after radioligand addition by micro beta scintillation counting analysis relative to control; type: cell-based
T4 sequence (whole entry): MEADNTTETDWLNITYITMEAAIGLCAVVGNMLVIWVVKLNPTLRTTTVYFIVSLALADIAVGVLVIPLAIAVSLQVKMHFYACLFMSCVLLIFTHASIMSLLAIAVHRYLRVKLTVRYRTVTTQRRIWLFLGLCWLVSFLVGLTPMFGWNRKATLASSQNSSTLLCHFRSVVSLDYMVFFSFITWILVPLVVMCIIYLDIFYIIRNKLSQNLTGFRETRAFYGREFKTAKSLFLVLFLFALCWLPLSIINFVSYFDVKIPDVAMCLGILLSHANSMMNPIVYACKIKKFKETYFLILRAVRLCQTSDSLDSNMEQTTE

[5] = target: T1, Sodium-dependent dopamine transporter; test: Inhibition of [3H]WIN35,428 binding to recombinant human DAT expressed in HEK293 cell membranes at 10 uM pre-incubated for 10 mins before radioligand addition and measured 90 mins after radioligand addition by micro beta scintillation counting analysis relative to control
[6] = target: T1, Sodium-dependent dopamine transporter; test: Enhancing of [3H]WIN35,428 binding to recombinant human DAT expressed in HEK293 cell membranes at 10 uM pre-incubated for 10 mins before radioligand addition and measured 90 mins after radioligand addition by micro beta scintillation counting analysis relative to control
[7] = target: T5, Sodium-dependent noradrenaline transporter (Homo sapiens, UniProt P23975); test: Enhancing of [125I]RTI-55 binding to recombinant human NET expressed in HEK293 cell membranes preincubated for 10 mins followed by radioligand addition measured after 90 mins by micro beta scintillation counting analysis; set-up: concentration or dose not given beside the values; details: for EC50: read-out: EC50
T5 sequence (P23975 whole entry): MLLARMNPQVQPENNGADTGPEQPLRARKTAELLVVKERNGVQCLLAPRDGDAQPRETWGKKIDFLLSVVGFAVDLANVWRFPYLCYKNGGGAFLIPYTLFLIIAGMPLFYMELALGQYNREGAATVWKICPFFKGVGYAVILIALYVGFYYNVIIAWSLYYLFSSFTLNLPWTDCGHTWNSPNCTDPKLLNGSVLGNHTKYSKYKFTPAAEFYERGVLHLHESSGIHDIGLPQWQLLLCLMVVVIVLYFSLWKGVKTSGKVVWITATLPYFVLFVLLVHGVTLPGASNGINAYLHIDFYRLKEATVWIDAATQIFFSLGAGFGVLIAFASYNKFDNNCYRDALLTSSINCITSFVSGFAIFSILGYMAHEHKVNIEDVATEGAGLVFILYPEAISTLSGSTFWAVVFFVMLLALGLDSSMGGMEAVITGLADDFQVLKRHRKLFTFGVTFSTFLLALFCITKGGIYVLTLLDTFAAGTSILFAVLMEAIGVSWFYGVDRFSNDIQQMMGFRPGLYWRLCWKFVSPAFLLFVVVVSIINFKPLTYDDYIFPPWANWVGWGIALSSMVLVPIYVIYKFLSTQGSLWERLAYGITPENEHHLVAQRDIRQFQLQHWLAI

[8] = target: T1, Sodium-dependent dopamine transporter; test: Inhibition of recombinant human DAT expressed in HEK293 cell […] as reduction in [3H]-DA uptake incubated for 22 mins by micro beta scintillation counting analysis
[9] = target: T6, Sodium-dependent dopamine transporter (Mus musculus, UniProt Q61327); test: Inhibition of mouse DAT expressed in HEK293 cells assessed as reduction in [3H]-DA uptake; type: cell-based
T6 sequence (Q61327 whole entry): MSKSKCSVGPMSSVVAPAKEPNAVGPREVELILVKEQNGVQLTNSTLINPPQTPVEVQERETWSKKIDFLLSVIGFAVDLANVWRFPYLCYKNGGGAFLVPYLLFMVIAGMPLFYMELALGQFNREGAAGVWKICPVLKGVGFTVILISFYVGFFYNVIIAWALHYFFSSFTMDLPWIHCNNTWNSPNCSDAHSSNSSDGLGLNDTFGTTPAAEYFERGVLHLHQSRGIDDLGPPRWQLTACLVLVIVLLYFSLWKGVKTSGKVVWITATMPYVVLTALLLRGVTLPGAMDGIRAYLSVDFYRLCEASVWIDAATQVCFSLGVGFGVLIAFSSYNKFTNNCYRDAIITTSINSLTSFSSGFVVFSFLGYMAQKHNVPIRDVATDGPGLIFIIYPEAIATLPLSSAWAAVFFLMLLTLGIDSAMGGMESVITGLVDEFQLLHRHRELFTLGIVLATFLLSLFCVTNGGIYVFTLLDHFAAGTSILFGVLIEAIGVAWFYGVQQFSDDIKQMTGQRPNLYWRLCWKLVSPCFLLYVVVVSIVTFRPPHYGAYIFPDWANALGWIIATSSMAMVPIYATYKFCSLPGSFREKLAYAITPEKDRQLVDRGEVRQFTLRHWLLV

[10] = target: Adenosine receptor A3 (Homo sapiens) (UniProt P0DMS8); test: Agonist activity at human A3AR assessed as inhibition of cAMP formation at 10 uM relative to adenosine-5'-Nethyluronamide
[11] = target: T5, Sodium-dependent noradrenaline transporter; test: Inhibition of recombinant human NET expressed in HEK293 […] assessed as reduction in [3H]-norepinephrine uptake incubated for 22 mins by micro beta scintillation counting analysis
[12] = target: T1, Sodium-dependent dopamine transporter; test: Enhancing of [3H]mazindol binding to recombinant human DAT expressed in HEK293 cell membranes preincubated for 10 mins followed by radioligand addition measured after 90 mins by micro beta scintillation counting analysis; set-up: concentration or dose not given beside the values; details: for EC50: read-out: EC50
Outline: (§1)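 Membranes of HEK-293 cells stably expressing hDAT, hNET or hSERT. […] Compound preincubated 10 min at room temperature, then [125I]23 (40-80 pM final) or [3H]26 (1-3 nM for DAT and NET, 10-13 nM for SERT) added. Incubated 90 min at room temperature in the dark, then filtered. EC50 or Ki; mean ± SEM.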

[13] = target: T6, Sodium-dependent dopamine transporter; test: (§2) Enhancing of [125I]RTI-55 binding to mouse DAT expressed in HEK293 cells preincubated for 10 mins followed by radioligand addition measured after 90 mins by micro beta scintillation counting analysis; type: cell-based
Outline: (§3)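 Membranes preincubated 10 min at room temperature with compound in Krebs-HEPES buffer pH 7.4, then [125I]23 at fixed 45-50 pM for 90 min in the dark, filtered. […] EC50 and % control binding; mean ± SEM.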

[14] = target: Sodium-dependent dopamine transporter (Mus musculus) (UniProt Q61327); test: as §2; type: cell-based; outline: as §3
Sodium-dependent dopamine transporter (Mus musculus), sequence (Q61327 whole entry): as above

[15] = target: T5, Sodium-dependent noradrenaline transporter; test: Enhancing of [3H]mazindol binding to recombinant human NET expressed in HEK293 cell membranes preincubated for 10 mins followed by radioligand addition measured after 90 mins by micro beta scintillation counting analysis
[16] = target: T7, Sodium-dependent serotonin transporter (Homo sapiens, UniProt P31645); test: Enhancing of [125I]RTI-55 binding to recombinant human SERT expressed in HEK293 cell membranes preincubated for 10 mins followed by radioligand addition measured after 90 mins by micro beta scintillation counting analysis; details: for EC50: read-out: EC50
[17] = target: T1, Sodium-dependent dopamine transporter; test: Enhancing of [125I]RTI-55 binding to recombinant human DAT expressed in HEK293 cell membranes preincubated for 10 mins followed by radioligand addition measured after 90 mins by micro beta scintillation counting analysis; set-up: concentration or dose not given beside the values; details: for EC50: read-out: EC50; outline: as §1
[18] = target: T7, Sodium-dependent serotonin transporter; test: Enhancing of [3H]mazindol binding to recombinant human SERT expressed in HEK293 cell membranes preincubated for 10 mins followed by radioligand addition measured after 90 mins by micro beta scintillation counting analysis
[19] = target: T7, Sodium-dependent serotonin transporter; test: Inhibition of recombinant human SERT expressed in HEK293 cell […] as reduction in [3H]5-HT uptake incubated for 22 mins by micro beta scintillation counting analysis
Target sequence in this assay (P31645 whole entry): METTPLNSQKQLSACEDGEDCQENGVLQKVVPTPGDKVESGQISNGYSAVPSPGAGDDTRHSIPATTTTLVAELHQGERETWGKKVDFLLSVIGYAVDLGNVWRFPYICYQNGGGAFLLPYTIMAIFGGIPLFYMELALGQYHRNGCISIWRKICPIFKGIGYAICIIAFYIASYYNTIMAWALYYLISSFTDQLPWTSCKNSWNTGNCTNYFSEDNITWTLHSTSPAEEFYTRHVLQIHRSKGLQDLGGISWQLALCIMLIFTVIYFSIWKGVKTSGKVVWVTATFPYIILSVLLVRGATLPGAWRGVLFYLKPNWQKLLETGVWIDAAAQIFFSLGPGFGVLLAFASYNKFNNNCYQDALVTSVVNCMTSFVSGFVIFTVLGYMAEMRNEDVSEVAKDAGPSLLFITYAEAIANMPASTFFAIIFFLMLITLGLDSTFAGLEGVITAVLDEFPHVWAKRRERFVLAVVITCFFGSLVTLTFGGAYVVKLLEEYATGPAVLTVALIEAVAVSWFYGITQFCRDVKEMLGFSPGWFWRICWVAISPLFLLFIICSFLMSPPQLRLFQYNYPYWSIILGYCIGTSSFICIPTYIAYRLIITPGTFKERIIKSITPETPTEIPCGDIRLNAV

Adenosine receptor A3 [20] = target: T8, Adenosine receptor A3 (Mus musculus, UniProt Q61618); test: Displacement of [125I]N6-(4-amino-3-iodobenzyl)adenosine-5'-N-methyluronamide from mouse A3AR expressed in HEK293T cells pre-incubated for 10 mins before radioligand addition and measured 90 mins after radioligand addition by micro beta scintillation counting analysis relative to control; type: cell-based
T8 sequence (Q61618 whole entry): T4 sequence (whole entry)

SMILES	EC50 [1] [nM]	Ki (Adenosine receptor A3 [3]) [nM]	inhibition [4] [%]	inhibition [5]	Activity [6]	Activity [7] [%]	EC50 [7] [nM]	IC50 [8] [nM]	IC50 [11] [nM]	Activity [12] [%]	EC50 [12] [nM]	Activity [15]	Activity [16]	Activity [17] [%]	EC50 [17] [nM]	also measured
CNc1nc(C#Cc2ccc(Cl)s2)nc2c1ncn2[C@H]1[C@H](O)[C@H](O)[C@]2(C(=O)OC(C)C)C[C@H]12	> 1000	42.9	30	36%	inactive											Ki [2]: 430 nM
CNc1nc(C#Cc2ccc(Cl)s2)nc2c1ncn2[C@H]1[C@H](O)[C@H](O)[C@]2(C(=O)OC)C[C@H]12		5.38	36	inactive	352%	375	310	127	3380	540	124	inactive	inactive	458	35	IC50 [9]: 940 nM; Efficacy [10]: 11.6%; EC50 [13]: 810 nM; Emax [14]: 1440%
CCNc1cc(C#Cc2ccc(Cl)s2)nc2c1ncn2[C@H]1[C@H](O)[C@H](O)[C@]2(C(=O)NC)C[C@H]12					inactive											
CNc1nc(C#Cc2ccc(Cl)s2)nc2c1ncn2[C@H]1[C@H](O)[C@H](O)[C@]2(C(=O)OCCC3CCCCC3)C[C@H]12		770	5		inactive											
CNc1nc(C#Cc2ccc(Br)s2)nc2c1ncn2[C@H]1[C@H](O)[C@H](O)[C@]2(C(=O)OC)C[C@H]12		8.56	57	inactive	370%	293	400	246	3560	520	308	inactive	inactive	374	53.5	Ki [2]: 258 nM; EC50 [18]: > 10000 nM; EC50 [16]: > 10000 nM
CCOC(=O)[C@@]12C[C@@H]1[C@@H](n1cnc3c(NC)nc(C#Cc4ccc(Cl)s4)nc31)[C@H](O)[C@@H]2O		14.5	45	inactive	539%	365	490	107	3980	455	267	inactive	inactive	434	34	IC50 [9]: 1170 nM; EC50 [18]: > 10000 nM; EC50 [13]: 1070 nM; Emax [14]: 1560%; EC50 [16]: > 10000 nM
CNc1nc(C#Cc2ccc(Cl)s2)nc2c1ncn2[C@H]1[C@H](O)[C@H](O)[C@]2(C(=O)OCCC(C)C)C[C@H]12		24.4	32	inactive	196%											
CNc1nc(C#Cc2ccc(Cl)s2)nc2c1ncn2[C@H]1[C@H](O)[C@H](O)[C@]2(C(=O)OCCCc3ccccc3)C[C@H]12			9		inactive											
CNc1nc(C#Cc2ccc(Cl)s2)nc2c1ncn2[C@H]1[C@H](O)[C@H](O)[C@]2(C(=O)O)C[C@H]12	> 1000		0	inactive	50%											
CNC(=O)[C@@]12C[C@@H]1[C@@H](n1cnc3c(NC)nc(C#Cc4ccc(Cl)s4)cc31)[C@H](O)[C@@H]2O			38	inactive	334%	318	740	163	5060	405	550	inactive	inactive	437	239	IC50 [9]: 4300 nM; Efficacy [10]: 116%; EC50 [13]: 2760 nM; Emax [14]: 1000%
CNC(=O)[C@@]12C[C@@H]1[C@@H](n1cnc3c(NC)nc(C#Cc4ccc(F)c(F)c4)nc31)[C@H](O)[C@@H]2O						371		92		438	128	inactive	inactive	690	70	Activity [18]: inactive; EC50 [18]: > 10000 nM; EC50 [16]: > 10000 nM; IC50 [19]: > 10000 nM
CNc1nc(C#Cc2ccc(Cl)s2)nc2c1ncn2[C@H]1[C@H](O)[C@H](O)[C@]2(C(=O)NCCN)C[C@H]12	> 1000	156	0	inactive	136%											
CCOC(=O)[C@@]12C[C@@H]1[C@@H](n1cnc3c(NC)nc(C#Cc4ccc(Br)s4)nc31)[C@H](O)[C@@H]2O	400	6.42		inactive	430%											Ki (Adenosine receptor A3 [20]): 1800 nM
CCCCOC(=O)[C@@]12C[C@@H]1[C@@H](n1cnc3c(NC)nc(C#Cc4ccc(Cl)s4)nc31)[C@H](O)[C@@H]2O	1200	17.5	54	inactive	285%											
CCCOC(=O)[C@@]12C[C@@H]1[C@@H](n1cnc3c(NC)nc(C#Cc4ccc(Cl)s4)nc31)[C@H](O)[C@@H]2O		5.78		inactive	426%	302	980	1140	7900	347	535	inactive	inactive	461	294	EC50 [18]: > 10000 nM; EC50 [16]: > 10000 nM; Ki (Adenosine receptor A3 [20]): 2810 nM
